# Where “and” joins values, the source holds several entries; their conditions need not be identical. Equal values may be shown once.
# Key:
# rat stomach = assay: Ulcerogenic liability; type: in vivo; settings: rats sacrificed 4 h after drug administration
# rat's stomach = assay: Histo-pathological study of glandular and non-glandular stomach; type: in vivo; settings: text description
# ovine COX-2 = biological target: T1, ovine COX-2 (Ovis aries, UniProt P79208); assay: In vitro cyclooxygenase; type: biochemical; settings: for Selectivity index (SI): COX-1 IC50/COX-2 IC50
# T1 sequence (P79208 17-603): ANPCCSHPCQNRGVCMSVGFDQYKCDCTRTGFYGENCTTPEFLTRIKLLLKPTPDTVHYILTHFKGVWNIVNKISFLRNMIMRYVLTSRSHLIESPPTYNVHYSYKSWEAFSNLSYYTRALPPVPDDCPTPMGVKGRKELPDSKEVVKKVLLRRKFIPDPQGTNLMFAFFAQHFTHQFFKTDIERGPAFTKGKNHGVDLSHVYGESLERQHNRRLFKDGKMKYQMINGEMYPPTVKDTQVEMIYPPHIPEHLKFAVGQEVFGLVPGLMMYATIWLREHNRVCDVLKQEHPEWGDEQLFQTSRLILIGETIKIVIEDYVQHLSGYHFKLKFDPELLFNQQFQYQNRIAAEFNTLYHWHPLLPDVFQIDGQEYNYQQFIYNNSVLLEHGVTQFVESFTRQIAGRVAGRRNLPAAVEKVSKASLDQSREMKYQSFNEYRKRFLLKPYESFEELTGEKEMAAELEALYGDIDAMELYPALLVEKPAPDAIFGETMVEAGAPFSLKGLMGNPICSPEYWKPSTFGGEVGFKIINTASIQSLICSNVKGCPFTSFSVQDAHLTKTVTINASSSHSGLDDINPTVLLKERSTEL
# ovine COX-1 = biological target: T2, ovine COX-1 (Ovis aries, UniProt P05979); assay: In vitro cyclooxygenase; type: biochemical
# T2 sequence (P05979 25-600): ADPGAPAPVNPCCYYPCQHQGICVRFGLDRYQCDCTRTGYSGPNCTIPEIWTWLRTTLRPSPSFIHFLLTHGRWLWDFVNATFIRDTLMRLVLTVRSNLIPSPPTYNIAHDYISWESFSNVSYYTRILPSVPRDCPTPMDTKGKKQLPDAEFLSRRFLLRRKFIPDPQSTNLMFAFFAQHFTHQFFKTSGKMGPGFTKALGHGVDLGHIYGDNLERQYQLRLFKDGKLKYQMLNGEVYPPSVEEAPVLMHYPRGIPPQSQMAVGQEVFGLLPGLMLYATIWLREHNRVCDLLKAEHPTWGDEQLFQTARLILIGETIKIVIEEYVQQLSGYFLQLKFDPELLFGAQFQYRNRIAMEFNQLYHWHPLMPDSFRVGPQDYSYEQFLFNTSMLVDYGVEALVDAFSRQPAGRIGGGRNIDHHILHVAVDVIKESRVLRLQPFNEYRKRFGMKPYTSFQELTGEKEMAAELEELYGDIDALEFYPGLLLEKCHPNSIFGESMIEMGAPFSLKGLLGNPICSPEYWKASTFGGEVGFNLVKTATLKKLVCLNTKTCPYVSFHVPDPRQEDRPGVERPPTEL
# [1] = tested on: carrageenan-induced rat paw edema; assay: Carrageenan-induced rat paw edema model; type: in vivo; settings: 10 mg kg−1 po, n = 4; for Edema inhibition %, 1 h / Edema thickness ± SEM, 1 h: 1 h after carrageenan injection; for Edema inhibition %, 3 h / Edema thickness ± SEM, 3 h: 3 h after carrageenan injection; for Edema inhibition %, 6 h / Edema thickness ± SEM, 6 h: 6 h after carrageenan injection
# Method in brief: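 Rats were dosed orally with test compound (10 mg kg−1) in 5% aqueous DMSO (v/v). […] Thirty minutes after dosing, 0.02 ml of 1% carrageenan was injected sub-plantar. Paw thickness was measured 1, 3 and 6 h after injection, and edema inhibition % was calculated from paw thickness.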
SMILES,"Ulcer index, mean (rat stomach) [mm]",Severity of histopathological lesions of the stomach (in words) (rat's stomach),IC50 (ovine COX-2) [nM],Selectivity index (SI) (ovine COX-2),IC50 (ovine COX-1) [µM],"Edema inhibition %, 1 h [1] [%]","Edema thickness ± SEM, 1 h [1] [mm]","Edema inhibition %, 3 h [1] [%]","Edema thickness ± SEM, 3 h [1] [mm]","Edema inhibition %, 6 h [1]","Edema thickness ± SEM, 6 h [1] [mm]"
"CS(=O)(=O)c1ccc(-c2nc3ccccc3n2CC(=O)N/N=C/c2ccc(Cl)cc2)cc1 [11b, (E)-N′-(4-Chlorobenzylidene)-2-(2-(4-(methylsulfonyl)phenyl)-1H-benzo[d]imidazol-1-yl) acetohydrazide]",0.83,mild pathological lesions,100,134,13.4,86,0.357 ± 0.012,93,0.155 ± 0.002,95%,0.094 ± 0.006
"COc1ccc(/C=N/NC(=O)Cn2c(-c3ccc(S(C)(=O)=O)cc3)nc3cc(C)ccc32)cc1 [11k, (E)-N′-(4-Methoxybenzylidene)-2-(5-methyl-2-(4-(methylsulfonyl)phenyl)-1H-benzo[d]imidazol-1-yl) acetohydrazide]",4.5,mild to moderate lesions,100,123,12.3,82,0.464 ± 0.014,92,0.189 ± 0.017,94%,0.111 ± 0.009
"C/C(=N\NC(=O)Cn1c(-c2ccc(S(C)(=O)=O)cc2)nc2cc(Cl)ccc21)c1ccc(Cl)cc1 [12d, (E)-2-(5-Chloro-2-(4-(methylsulfonyl)phenyl)-1H-benzo[d]imidazol-1-yl)-N′-(1-(4-chlorophenyl)ethylidene) acetohydrazide]",1,mild pathological lesions,100,132,13.2,89,0.286 ± 0.009,93,0.154 ± 0.008,94.7% and 95%,0.098 ± 0.005
